Published values from different studies.
Lines come from different studies, so protocols differ.
Dipeptidyl peptidase 8: Dipeptidyl peptidase 8 (Homo sapiens, UniProt Q6V1X1)
HTR1D: 5-hydroxytryptamine receptor 1D (HTR1D, Homo sapiens, UniProt P28221)

The IC50 of `C[C@@]1(F)[C@H](O)[C@@H](COP(=O)(O)OP(=O)(O)OP(=O)(O)O)O[C@H]1n1ccc(=O)[nH]c1=O` is reported as over 100 µM (DNA polymerase subunit gamma-1 (POLG, Homo sapiens, UniProt P54098); enzyme activity; inhibitor).
`Cn1cc(-c2cc(F)cc(N3CCn4c(cc5c4CCCC5)C3=O)c2CO)cc(Nc2ccc(N3CCN(C4COC4)CC3)cn2)c1=O` gave a Ki of 0.637 µM (Tyrosine-protein kinase Yes (YES1, Homo sapiens, UniProt P07947); enzyme activity; inhibitor; FRET).
`CC(C)C[C@@H]1C(=O)N[C@H]([C@@H](C)O)C(=O)N[C@H](C)[C@@H](C)C(=O)O[C@@H](Cc2ccccc2)C(=O)N(C)[C@@H](C(C)C)C(=O)N2CCC[C@H]2C(=O)N(C)[C@H](Cc2ccccc2)C2=N[C@@H](CS2)C(=O)N[C@H](C)C2=N[C@@H](CS2)C(=O)N1C` gave an IC50 of 16.6 µM (Dipeptidyl peptidase 8; enzyme activity; inhibitor).
`C#CCNC(=O)c1cc2ccc(N(CC)CC)cc2oc1=O` gave an IC50 of 1 µM (Acetylcholinesterase (Ache, Mus musculus, UniProt P21836); enzyme activity; inhibitor; Ellman; pH 7.6).
`O=C(NO)c1ccccc1` has an IC50 of 3.42 µM (Histone deacetylase 6, CD2 (hdac6, Danio rerio, UniProt F8W4B7); enzyme activity; inhibitor; fluorescence).
With `CSCC[C@H](NC(=O)[C@@H]1CCCN1C(=O)CNC(=O)c1ccc2c(c1)C(=O)OC21c2ccc(O)cc2Oc2cc(O)ccc21)C(=O)N[C@@H](CCC(N)=O)C(=O)N[C@H](C(=O)N[C@@H](CO)C(=O)N[C@H](C(=O)N1CCC[C@H]1C(=O)N[C@@H](CCCCN)C(=O)N[C@@H](CC(N)=O)C(=O)NCC(=O)O)[C@@H](C)OP(=O)(O)O)[C@@H](C)O` the Kd was 0.0504 µM (Serine/threonine-protein kinase PLK2, polo-box (PLK2, Homo sapiens, UniProt Q9NYY3); binding; FP).
For `NCCC[C@H](N)C(=O)O`, the Ki was 1900 µM (Arginase (Schistosoma mansoni, UniProt Q6WVP6); enzyme activity; inhibitor; absorbance).
With `CC[C@H]1NC(=O)[C@@H]2CSC(=N2)[C@@H](Cc2ccccc2)N(C)C(=O)[C@@H]2CCCN2C(=O)[C@H](C(C)C)N(C)C(=O)[C@H](Cc2ccccc2)OC(=O)[C@H](C)[C@@H](C)NC(=O)[C@@H]([C@@H](C)O)NC(=O)[C@@H](CC(C)C)N(C)C(=O)[C@@H]2CSC1=N2` the IC50 was 11.5 µM (Dipeptidyl peptidase 8; enzyme activity; inhibitor).
For `CCCCCc1cc(O)c2c(c1)OC(C)(CCC=C(C)C)C=C2` (stereo not shown), the IC50 was 1.5 µM (Polyunsaturated fatty acid 5-lipoxygenase (ALOX5, Homo sapiens, UniProt P09917); enzyme activity in cells; inhibitor).
For `CC(C)Cc1ccc([C@H](C)C(=O)O)cc1`, the IC50 was about 6000 µM (Histone acetyltransferase KAT2B (KAT2B, Homo sapiens, UniProt Q92831); enzyme activity; inhibitor; mobility shift).
`COc1ccc(C(=O)CCN2CCN(c3ccccc3F)CC2)cc1` gave a Ki of 0.185 µM (HTR1D; ligand displacement; radioligand).
The Ki of `OC12CCCCC1C(c1ccccc1)NCC2` (stereo not shown) is reported as over 20 µM (Sodium-dependent serotonin transporter (Slc6a4, Rattus norvegicus, UniProt P31652); ligand displacement; radioligand).
`COc1ccc(C(=O)CCN2CCN(c3ccccc3OC)CC2)cc1` has a Ki of 0.062 µM (HTR1D; ligand displacement; radioligand).
`CSCC[C@H](NC(=O)[C@H](Cc1c[nH]c2ccccc12)NC(=O)CNC(=O)[C@H](Cc1ccc(O)cc1)NC(=O)[C@H](C)NC(=O)[C@@H](CCC(=O)O)NC(=O)CN1CCN(CC(=O)O)CCN(CC(=O)O)CCN(CC(=O)O)CC1)C(=O)N[C@@H](CC(=O)O)C(=O)N(C)[C@@H](Cc1ccccc1)C(N)=O` gave an IC50 of 0.0226 µM (Gastrin/cholecystokinin type B receptor (Rattus norvegicus, UniProt P30553); ligand displacement; radioligand).
With `O=C(CCCN1CCN(c2ccccc2)CC1)c1ccc(F)cc1` the Ki was 0.169 µM (HTR1D; ligand displacement; radioligand).
`COC[C@H]1OC(=O)c2coc3c2[C@@]1(C)C1=C(C3=O)[C@@H]2CCC(=O)[C@@]2(C)C[C@H]1OC(C)=O` has a Kd of over 10 µM (TGF-beta receptor type-2 (TGFBR2, Homo sapiens, UniProt P37173); cell-free assay; competition with immobilised ligand).
